# In paper PMC11303814 (Nature Communications, 2024):
# Target: T1, full-length wild-type rP2X7 (Rattus norvegicus, UniProt Q64663)
# T1 sequence (Q64663 1-595): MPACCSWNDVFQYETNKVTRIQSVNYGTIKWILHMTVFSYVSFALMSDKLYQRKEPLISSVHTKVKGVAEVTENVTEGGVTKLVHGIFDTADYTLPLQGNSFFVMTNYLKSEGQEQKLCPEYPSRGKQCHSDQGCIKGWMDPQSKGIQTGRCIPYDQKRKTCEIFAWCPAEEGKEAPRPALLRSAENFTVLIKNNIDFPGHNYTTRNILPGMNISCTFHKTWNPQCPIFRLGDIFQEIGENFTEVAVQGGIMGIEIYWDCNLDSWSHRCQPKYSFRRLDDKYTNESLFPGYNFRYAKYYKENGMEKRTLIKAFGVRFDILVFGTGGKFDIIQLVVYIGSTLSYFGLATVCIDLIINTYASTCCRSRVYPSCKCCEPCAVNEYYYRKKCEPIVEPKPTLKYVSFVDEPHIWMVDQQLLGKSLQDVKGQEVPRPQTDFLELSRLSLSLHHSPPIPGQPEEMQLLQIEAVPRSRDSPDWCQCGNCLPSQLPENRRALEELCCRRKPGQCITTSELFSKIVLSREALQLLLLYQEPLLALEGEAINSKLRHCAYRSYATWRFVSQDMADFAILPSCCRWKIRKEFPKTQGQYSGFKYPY
# Experiment: TEVC dose response
# Format: cell-based
# Conditions: WT rP2X7, TEVC
# How it was run: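 TEVC was run on Xenopus oocytes ~20 h after injection of wild-type or mutant rP2X7 mRNA, in pH 7.4 HEPES buffer with 0.1 mM flufenamic acid. Receptors were facilitated at 100 µM before recording. Dilution series: ATP 1.5 mM–2 µM (7 points), BzATP 300–0.14 µM (8 points). Responses were normalized to the largest concentration, fitted by nonlinear regression for EC50, and averaged across triplicates (mean ± SD).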
substance,measurement,value
BzATP,higher apparent affinity than ATP (EC50 ratio),~ 28 fold
